The test system of assay [1] is HCT-116. In words: Cytotoxicity against multidrug-resistant human HCT116 cells at 1 uM by thymidine incorporation assay. Type of assay: functional. Put shortly: (§1)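 HCT-116 cells were grown in IMDM and HCT-15 in RPMI 1640, each with L-glutamine, 10% FBS and penicillin-streptomycin, at 3000 cells/well. Compound was applied at 1 µM in 1% DMSO for 72 h total, with 3H-thymidine added for the final 16 h. Percent growth inhibition versus DMSO controls was scintillation-counted, averaging three wells in each of three assays.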
A general note: Incorporation of labelled thymidine or its analogues reports DNA synthesis.

Assay [2] relates to HCT-15. Description: Cytotoxicity against multidrug-resistant human HCT15 cells at 1 uM by thymidine incorporation assay. Type of assay: functional. Summed up: as §1

Square brackets hold non-standard residues; d marks the D form. Peptide text beside a SMILES is read from it. * marks the point of attachment. Cbz = O=C(OCc1ccccc1)*

With `CC(C)[C@@H]1NC(=O)[C@H](Cc2ccccc2)NC(=O)[C@H](C(C)C)NC(=O)[C@@H](C(C)C)NC(=O)[C@H](C(C)C)NC1=O` (HELM PEPTIDE1{F.V.V.[dV].V}$PEPTIDE1,PEPTIDE1,1:R1-5:R2$$$V2.0), the inhibition (as a rule, the relative decrease from the control value, in per cent) at 1 µM in assay [1] came to 19%; in assay [2] it was 1%.
The like results for `CC(C)C[C@@H]1NC(=O)[C@H](Cc2ccccc2)NC(=O)[C@H](CC(C)C)NC(=O)[C@H](C(C)C)N(C)C(=O)[C@H](CC(C)C)NC1=O` (HELM PEPTIDE1{F.L.L.[meV].L}$PEPTIDE1,PEPTIDE1,1:R1-5:R2$$$V2.0) were, in that order, 6% and 23%.
The like results for `CC(C)C[C@@H]1C(=O)N[C@H](Cc2ccccc2)C(=O)N[C@H](CC(C)C)C(=O)N[C@H](CC(C)C)C(=O)N[C@H](C(C)C)C(=O)N1C` (HELM PEPTIDE1{[dF].[dL].[dL].[dV].[CC(C)C[C@H](C(=O)[*:2])N(C)[*:1]]}$PEPTIDE1,PEPTIDE1,1:R1-5:R2$$$V2.0) were, in that order, 1% and 4%.
Take `CC(C)C[C@@H]1NC(=O)[C@@H](Cc2ccccc2)NC(=O)[C@@H](CC(C)C)NC(=O)[C@@H](C(C)C)NC(=O)[C@H](CCCCNC(=O)OCc2ccccc2)NC1=O` (cyclo(K(Cbz)[dV][dL][dF]L)): the inhibition at 1 µM worked out at 22% in assay [1] and 13% in assay [2].
The corresponding values for `CC(C)C[C@@H]1NC(=O)[C@H](CC(C)C)N(C)C(=O)[C@H](Cc2ccccc2)NC(=O)[C@H](CC(C)C)N(C)C(=O)[C@H](C(C)C)NC1=O` (HELM PEPTIDE1{F.[meL].L.V.[meL]}$PEPTIDE1,PEPTIDE1,1:R1-5:R2$$$V2.0) are 20% and 0%.
Turning to `CC(C)C[C@@H]1NC(=O)[C@H](Cc2ccccc2)NC(=O)[C@H](CC(C)C)NC(=O)[C@@H](CO)NC(=O)[C@H](CC(C)C)NC1=O` (HELM PEPTIDE1{F.L.L.[dS].L}$PEPTIDE1,PEPTIDE1,1:R1-5:R2$$$V2.0), the figures for the inhibition at 1 µM in assay [1] and in assay [2] were 0% and 11%, respectively.
The like results for `CC(C)C[C@@H]1NC(=O)[C@H](Cc2ccccc2)NC(=O)[C@H](CC(C)C)NC(=O)[C@H](C(C)C)NC(=O)[C@H](CCCCNC(=O)OCc2ccccc2)NC1=O` (cyclo(FLK(Cbz)VL)) were, in that order, 46% and 41%.
The corresponding values for `CC[C@H]1NC(=O)[C@H](C(C)C)NC(=O)[C@H](C(C)C)NC(=O)[C@H](Cc2ccccc2)NC(=O)[C@H](C(C)C)NC1=O` (HELM PEPTIDE1{F.V.V.[CC[C@@H](N[*:1])C(=O)[*:2]].V}$PEPTIDE1,PEPTIDE1,1:R1-5:R2$$$V2.0) are 16% and 2%.
The corresponding values for `CC(C)C[C@H]1NC(=O)[C@@H](Cc2ccccc2)NC(=O)[C@@H](CC(C)C)NC(=O)[C@@H](C(C)C)N(C)C(=O)[C@@H](CC(C)C)NC1=O` (HELM PEPTIDE1{[dF].[dL].[dL].[CC(C)[C@H](C(=O)[*:2])N(C)[*:1]].[dL]}$PEPTIDE1,PEPTIDE1,1:R1-5:R2$$$V2.0) are 18% and 31%.
For the compound `CC(C)C[C@@H]1NC(=O)[C@H](CC(C)C)NC(=O)[C@@H]2Cc3ccccc3CN2C(=O)[C@H](CC(C)C)NC(=O)[C@H](C(C)C)NC1=O` (HELM PEPTIDE1{L.L.V.L.[Tic]}$PEPTIDE1,PEPTIDE1,1:R1-5:R2$$$V2.0), the inhibition at 1 µM was found to be 3% in assay [1] and 27% in assay [2].
`CC(C)C[C@@H]1NC(=O)[C@H](Cc2ccccc2)NC(=O)[C@H](CC(C)C)NC(=O)[C@H](C(C)C)NC(=O)[C@H](CCCCN)NC1=O` (HELM PEPTIDE1{F.L.K.V.L}$PEPTIDE1,PEPTIDE1,1:R1-5:R2$$$V2.0): the inhibition at 1 µM in assay [1] came to 23%; in assay [2] it was 15%.
As for `CC(C)C[C@@H]1NC(=O)[C@H](Cc2ccccc2)NC(=O)[C@H](CC(C)C)NC(=O)[C@@H](C(C)C)NC(=O)[C@H](CCCCN)NC1=O` (HELM PEPTIDE1{F.L.K.[dV].L}$PEPTIDE1,PEPTIDE1,1:R1-5:R2$$$V2.0), the results for the inhibition at 1 µM in assay [1] and in assay [2] were 11% and 18%, respectively.
